# Experimental data of several laboratories.
# Protocols differ between the studies behind these lines.
# Effect on: cell growth or viability
Structure (SMILES),cell line,assay,conditions,endpoint,result
COc1ccc(NC(=O)Nc2cccc(-c3cn(Cc4cccc(Cl)c4)nn3)c2)cc1,PC-9,CCK-8,"20 µM, 72 h",viability,143%
CCOc1ccc(C(=O)CC(SCc2ccc(Cl)cc2)C(=O)OC)cc1 (stereo not drawn),HCT-116,MTT,48 h,EC50,70 µM
CCCCCCCCCCCCCCCCCCOc1cccc(CC(=O)OCC[N+](C)(C)C)c1,EKVX,SRB,10 µM,inhibition,1.89%
O=C(Nc1cccc(-c2cn(Cc3ccc(Cl)cc3)nn2)c1)Nc1ccccc1Br,PC-9,CCK-8,"20 µM, 72 h",viability,130%
CC(=O)Nc1nc2cc(-c3ccc4ncn(Cc5ccccc5)c(=O)c4c3)ccc2s1,PC-9,MTT,72 h,IC50,> 20 µM
O=C(NCc1cn(Cc2cccc(Cl)c2)nn1)Nc1ccc(Cl)cc1,PC-9,CCK-8,"20 µM, 72 h",viability,90.9%
COc1ccc2/c(=N/c3ccccc3NC(=O)[C@H](C)N)cc(-c3ccc4c(c3)OCCO4)oc2c1,HCT-116,CCK-8,1 µM,inhibition,16.5%
COc1ccc(NC(=O)Nc2cccc(-c3cn(Cc4ccc(Cl)cc4)nn3)c2)cc1,PC-9,CCK-8,"20 µM, 72 h",viability,147%
O=c1[nH]cc(F)c(=O)[nH]1,HCT-116,MTT,"100 µM, 48 h",cell death,84.6%
CCCCCCCCCCCCCCCCCCOc1ccc(CC(=O)OCC[N+]2(C)CCCCC2)cc1,EKVX,SRB,10 µM,inhibition,2.11%
NCCC(=O)Nc1ccccc1/N=c1\cc(-c2ccc3nc(N)oc3c2)oc2ccc(O)cc12,HCT-116,CCK-8,1 µM,inhibition,15%
Cc1ccccc1Cn1cc(-c2cccc(NC(=O)Nc3ccc(F)cc3)c2)nn1,PC-9,CCK-8,"50 µM, 72 h",viability,123%
O=C(NCc1ccccc1)Nc1nc2cc(-c3ccc4ncn(Cc5ccccc5)c(=O)c4c3)ccc2s1,PC-9,MTT,72 h,IC50,> 20 µM
COc1cc(C=NNC(=O)c2nc3ccccc3s2)ccc1O,HCT-116,MTT,"100 µM, 48 h",cell death,44.6%
N[C@@H](CO)C(=O)Nc1ccccc1/N=c1\cc(-c2ccc3c(c2)OCO3)oc2ccccc12,HCT-116,CCK-8,1 µM,inhibition,12.2%
O=C(Nc1ccc(Cl)cc1)Nc1ccc(-c2cn(Cc3cccc(Cl)c3)nn2)cc1,PC-9,CCK-8,"50 µM, 72 h",viability,76.4%
COc1ccc2/c(=N/c3ccccc3NC(=O)N3CCOCC3)cc(-c3ccc4c(c3)OCCO4)oc2c1,HCT-116,CCK-8,1 µM,inhibition,11.6%
COc1ccc(NC(=O)Nc2cccc(-c3cn(Cc4ccc(Br)cc4)nn3)c2)cc1,PC-9,CCK-8,"50 µM, 72 h",viability,90.3%
CCCCCCCCCCCCCCCCCCOc1cccc(CC(=O)OCC[N+]2(C)CCCC2)c1,EKVX,SRB,10 µM,inhibition,1.14%
O=C(Nc1ccc(Cl)cc1)Nc1cccc(-c2cn(Cc3cccc(Br)c3)nn2)c1,PC-9,CCK-8,"50 µM, 72 h",viability,92.9%
O=C(NCCc1ccccc1)Nc1nc2cc(-c3ccc4ncn(CCN5CCOCC5)c(=O)c4c3)ccc2s1,PC-9,MTT,72 h,IC50,8.14 µM
CCCCCCCCCCCCCCCCCCOc1ccccc1CC(=O)OCC[N+](CC)(CC)CC,EKVX,SRB,10 µM,inhibition,56.6%
NCCC(=O)Nc1ccccc1/N=c1\cc(-c2ccc3c(c2)OCCO3)oc2cc(F)ccc12,HCT-116,CCK-8,1 µM,inhibition,11.5%
O=C(Nc1ccc(F)cc1)Nc1nc2cc(-c3ccc4ncn(CCN5CCOCC5)c(=O)c4c3)ccc2s1,PC-9,MTT,72 h,IC50,> 20 µM
COc1ccc(NC(=O)Nc2cccc(-c3cn(Cc4ccc(C)cc4)nn3)c2)cc1,PC-9,CCK-8,"20 µM, 72 h",viability,159%
O=C(Nc1ccc(Cl)cc1)Nc1cccc(-c2cn(Cc3cccc(Cl)c3)nn2)c1,PC-9,CCK-8,"20 µM, 72 h",viability,102%
Nc1ccccc1/N=c1\cc(-c2ccc3c(c2)OCO3)oc2ccccc12,HCT-116,CCK-8,1 µM,inhibition,1.69%
O=C(NCc1cn(Cc2ccc(Br)cc2)nn1)Nc1ccccc1Br,PC-9,CCK-8,"50 µM, 72 h",viability,163%
CC(C)NC(=O)Nc1nc2cc(-c3ccc4ncn(Cc5ccccc5)c(=O)c4c3)ccc2s1,PC-9,MTT,72 h,IC50,> 20 µM
NCC(=O)Nc1ccccc1/N=c1\cc(-c2ccc3c(c2)OCCO3)oc2ccccc12,HCT-116,CCK-8,1 µM,inhibition,16.4%
COc1ccc(NC(=O)Nc2ccc(-c3cn(Cc4cccc(Cl)c4)nn3)cc2)cc1,PC-9,CCK-8,"50 µM, 72 h",viability,90.4%
Cc1nc(NC(=O)N2CCC[C@H]2C(N)=O)sc1-c1ccnc(C(C)(C)C(F)(F)F)c1,KYSE-510,ATP luminescence,5 days,EC50,1.5 µM
CCC(=O)Nc1nc2cc(-c3ccc4ncn(Cc5ccccc5)c(=O)c4c3)ccc2s1,PC-9,MTT,72 h,IC50,> 20 µM
CCCCCCCCCCCCCCCCCCOc1cccc(CC(=O)OCCC[N+](C)(C)C)c1,EKVX,SRB,10 µM,inhibition,4.64%
C=C(NC(=O)C(=C)NC(=O)c1csc(C2=N[C@@H]3c4csc(n4)[C@H]4NC(=O)c5csc(n5)[C@H]([C@](C)(O)[C@@H](C)O)NC(=O)[C@H]5CSC(=N5)/C(=C/C)NC(=O)[C@H]([C@@H](C)O)NC(=O)c5csc(n5)[C@]3(CC2)NC(=O)[C@H](C)NC(=O)C(=C)NC(=O)[C@H](C)NC(=O)[C@H]([C@@H](C)CC)N[C@@H]2C=Cc3c([C@H](C)O)cc(nc3[C@H]2O)C(=O)O[C@@H]4C)n1)C(N)=O,SK-OV-3,,,EC50,2.5 µM
O=C(NCc1cn(Cc2ccc(Br)cc2)nn1)Nc1ccc(Cl)cc1,PC-9,CCK-8,"20 µM, 72 h",viability,111%
COc1cccc(NC(=O)Nc2nc3cc(-c4ccc5ncn(Cc6ccccc6)c(=O)c5c4)ccc3s2)c1,PC-9,MTT,72 h,IC50,> 20 µM
C[C@H](Nc1ccc2c(c1)OCCn1cc(N3C(=O)OC[C@H]3C(F)F)nc1-2)C(N)=O,SK-OV-3,ATP luminescence,5 days,EC50,0.0574 µM
CCCCCCCCCCCCCCCCCCOc1ccc(CC(=O)OCCC[N+](C)(C)C)cc1,EKVX,SRB,10 µM,inhibition,3.92%
Cc1nc(Nc2ncc(C(=O)Nc3c(C)cccc3Cl)s2)cc(N2CC[C@H](O)C2)n1,Raji,ATP luminescence,"10 µM, 72 h",inhibition,-2%
Nc1nc2ccc(-c3c/c(=N\c4ccccc4NC(=O)C4CCNC4)c4ccccc4o3)cc2o1 (stereo not drawn),HCT-116,CCK-8,1 µM,inhibition,62.6%
O=C(NCc1cn(Cc2ccc(Cl)cc2)nn1)Nc1ccc(Cl)cc1,PC-9,CCK-8,"50 µM, 72 h",viability,81.7%
COc1ccc(NC(=O)Nc2cccc(-c3cn(Cc4ccccc4C)nn3)c2)cc1,PC-9,CCK-8,"50 µM, 72 h",viability,98.2%
CCCCCCCCCCCCCCCCCCOc1ccccc1CC(=O)OCC[N+]1(C)CCCCC1,EKVX,SRB,10 µM,inhibition,36.9%
O=C(Nc1ccc(-c2cn(Cc3ccc(Br)cc3)nn2)cc1)Nc1ccccc1Br,PC-9,CCK-8,"20 µM, 72 h",viability,85%
